Measured values pooled from the literature.
Each line is one published result; the experiments were not run side by side.
Cell line: NCI-H460
Read-out: cell growth or viability

With CCCCCCCCCCCCCCCCCCOc1ccccc1CC(=O)OCCC[N+](C)(C)C the inhibition was 19.9% (SRB; 10 µM).
COc1cc([C@@H]2c3cc4c(cc3[C@@H](O[C@@H]3O[C@@H]5CO[C@@H](C)O[C@H]5[C@H](O)[C@H]3O)[C@H]3COC(=O)[C@H]23)OCO4)cc(OC)c1O has an IC50 of 0.69 µM (MTS; 72 h).
COc1ccc(NC(=O)Nc2cccc(-c3cn(Cc4ccc(Br)cc4)nn3)c2)cc1 has a viability of 106% (CCK-8; 50 µM; 72 h).
With CCCCCCCCCCCCCCCCCCOc1ccc(CC(=O)OCC[N+]2(C)CCOCC2)cc1 the inhibition was 0.33% (SRB; 10 µM).
For FC(F)(F)c1cc(OCc2cc(-c3ccccn3)no2)c2ccccc2n1, the IC50 was > 100 µM (MTS; 72 h).
For CCCCCCCCCCCCCCCCCCOc1ccccc1CC(=O)OCC[N+]1(C)CCOCC1, the inhibition was 30.8% (SRB; 10 µM).
Cc1ccccc1Cn1cc(-c2cccc(NC(=O)Nc3ccc(F)cc3)c2)nn1 has a viability of 72.6% (CCK-8; 50 µM; 72 h).
CCCCCCCCCCCCCCCCCCOc1cccc(CC(=O)OCCC[N+](C)(C)C)c1 gave an inhibition of 4.47% (SRB; 10 µM).
With O=c1cc(OCc2cc(-c3ccc(C(F)(F)F)cc3)no2)c2ccccc2o1 the IC50 was > 100 µM (MTS; 72 h).
With COc1ccc(NC(=O)NCc2cn(Cc3ccc(C)cc3)nn2)cc1 the viability was 95.5% (CCK-8; 50 µM; 72 h).
CCCCCCCCCCCCCCCCCCOc1cccc(CC(=O)OCC[N+]2(C)CCCC2)c1 gave an inhibition of 4.17% (SRB; 10 µM).
COc1ccc(NC(=O)Nc2ccc(-c3cn(Cc4ccc(Br)cc4)nn3)cc2)cc1 has a viability of 86.6% (CCK-8; 50 µM; 72 h).
For Clc1ccc(-c2cc(CNc3cccc4cccnc34)on2)c(Cl)c1, the IC50 was > 100 µM (MTS; 72 h).
CCCCCCCCCCCCCCCCCCOc1ccccc1CC(=O)OCC[N+]1(C)CCCC1 has an inhibition of 72.5% (SRB; 10 µM).
The IC50 of O=C(CSc1nc2ccccc2s1)N/N=C/c1ccc(OCC(=O)Nc2cccc([N+](=O)[O-])c2)cc1 is reported as 15.8 µM (MTS; 72 h).
CCCCCCCCCCCCCCCCCCOc1ccc(CC(=O)OCC[N+](CC)(CC)CC)cc1 has an inhibition of 15.8% (SRB; 10 µM).
COc1ccc(NC(=O)Nc2cccc(-c3cn(Cc4ccc(Cl)cc4)nn3)c2)cc1 gave a viability of 104% (CCK-8; 50 µM; 72 h).
With O=c1cc(OCc2cc(-c3ccccc3)no2)c2ccccc2o1 the IC50 was > 100 µM (MTS; 72 h).
O=C(CSc1nc2ccccc2s1)N/N=C/c1ccc(OCC(=O)Nc2ccc([N+](=O)[O-])cc2)cc1 gave an IC50 of > 100 µM (MTS; 72 h).
C[C@H](Nc1ccc2c(c1)OCCn1cc(N3C(=O)OC[C@H]3C(F)F)nc1-2)C(N)=O has an EC50 of 2900 nM (ATP luminescence; 5 days).
For c1ccc(-c2cc(CNc3cccc4cccnc34)on2)nc1, the IC50 was > 100 µM (MTS; 72 h).
COc1ccc(NC(=O)Nc2cccc(-c3cn(Cc4cccc(Cl)c4)nn3)c2)cc1 has a viability of 105% (CCK-8; 50 µM; 72 h).
FC(F)(F)c1ccc(-c2cc(COc3cc(C(F)(F)F)nc4ccccc34)on2)cc1 gave an IC50 of > 100 µM (MTS; 72 h).
For COc1ccc(NC(=O)Nc2ccc(-c3cn(Cc4cccc(Cl)c4)nn3)cc2)cc1, the viability was 87.4% (CCK-8; 50 µM; 72 h).
For O=C(CSc1nc2ccccc2s1)N/N=C/c1ccc(OCC(=O)Nc2cccc(Br)c2)cc1, the IC50 was 32.1 µM (MTS; 72 h).
The inhibition of CCCCCCCCCCCCCCCCCCOc1ccccc1CC(=O)OCC[N+]1(C)CCCCC1 is reported as 37.8% (SRB; 10 µM).
For FC(F)(F)c1cc(OCc2cc(-c3ccc(Cl)cc3Cl)no2)c2ccccc2n1, the IC50 was > 100 µM (MTS; 72 h).
